Data as given in ChEMBL document CHEMBL4680226, “Design, synthesis, and evaluation of N-phenyl-4-(2-phenylsulfonamido)-benzamides as microtubule-targeting agents in drug-resistant cancer cells, displaying HDAC inhibitory response” (Eur J Med Chem, 2020).
The source made the active and inactive calls. The rule behind the calls is not given here.

What was measured:
[1] = tested on: KB7D; experiment: Induction of apoptosis in human KB7D cells assessed as increase in cleaved caspase-8 expression by Western blot analysis; format: functional, cell-based
Outline: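 KB-7D cells in RPMI 1640 with 5% FBS and 1% penicillin-streptomycin at 37 °C, 5% CO2, attached overnight. Treated with indicated concentrations for 24 or 48 h, lysed, and immunoblotted for cleaved caspases.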

[2] = tested on: KB7D; experiment: Induction of apoptosis in human KB7D cells assessed as increase in activated gammaH2AX expression at 0.1 to 0.5 uM measured after 24 hrs by Western blot analysis; format: functional, cell-based; conditions: dose 0.1-0.5 µM
Outline: (§1)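 Resistant KB cells attached overnight, then drug-treated at the stated concentrations and times (24 h or 48 h). Lysates were immunoblotted for cleaved PARP, caspase-3, -8 and -9, and γH2AX, with anti-mouse or anti-rabbit IgG secondaries.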

[3] = tested on: KB-VIN; experiment: Cell cycle arrest in human KB-VIN cells assessed as increase in accumulation at sub-G1 phase at 0.05 uM measured after 48 hrs by propidium iodide staining based flow cytometry; format: functional
Outline: (§2)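 Cells seeded at 2.5×10^5 per well and exposed to DMSO or compound for the stated times. They were washed in PBS and fixed overnight in ice-cold 70% ethanol at −20 °C. Staining used propidium iodide 80 µg/mL with 0.1% Triton X-100 and RNase A 100 µg/mL in PBS. DNA content was read by FACScan flow cytometry.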

[4] = tested on: KB-VIN; experiment: Induction of apoptosis in human KB-VIN cells assessed as increase in activated gammaH2AX expression by Western blot analysis; format: functional, cell-based; outline: as §1
[5] = tested on: KB-VIN; experiment: Induction of apoptosis in human KB-VIN cells assessed as increase in cleaved caspase-3 expression by Western blot analysis; format: functional, cell-based; outline: as §1
[6] = tested on: KB7D; experiment: Induction of apoptosis in human KB7D cells assessed as increase in cleaved caspase-3 expression at 0.01 to 0.1 uM measured after 48 hrs by Western blot analysis; format: functional, cell-based; conditions: dose 0.01-0.1 µM; outline: as §1
[7] = biological target: T1, Tubulin (Homo sapiens) (UniProt P68371+Q9H4B7+P0DPH7+P68366+Q13509+Q71U36+P04350+Q3ZCM7+P07437+P68363+Q9BQE3+Q6PEY2+Q13885+Q9BVA1+Q9BUF5); experiment: Induction of microtubule disruption in human KB-VIN cells at 0.05 uM measured after 24 hrs by DAPI staining based deconvolution fluorescence microscopic analysis; format: cell-based
Outline: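 Cells on glass coverslips treated 24 h, fixed in 4% paraformaldehyde for 15 min, and permeabilized with 0.5% Triton X-100. Blocked in PBS/2% BSA, stained with anti-beta-tubulin (1:250) and Alexa 488 anti-mouse (1:250), and mounted with DAPI. Imaged by wide-field deconvolution microscopy.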

[8] = biological target: T1, Tubulin (Homo sapiens); experiment: Induction of microtubule disruption in human KB-VIN cells assessed as polymerized fraction at 0.1 uM measured after 16 hrs by SDS-PAGE analysis (reference value: 23.1 to 25.5%); format: cell-based
Outline: (§3)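 KB-Vin or KB-7D cells treated 16 h, then lysed 5 min at 37 °C in the dark in hypotonic buffer (1% NP-40, 1 mmol/L MgCl2, 2 mmol/L EGTA, 50 mmol/L Tris-HCl pH 6.8, protease inhibitors). Spun 13000 rpm, 10 min, room temperature. Soluble supernatant and resuspended polymerized pellet run on SDS-PAGE.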

[9] = biological target: T1, Tubulin (Homo sapiens); experiment: Induction of microtubule disruption in human KB7D cells assessed as polymerized fraction at 0.1 uM measured after 16 hrs by SDS-PAGE analysis (reference value: 26.4 to 29%); format: cell-based; outline: as §3
[10] = tested on: KB-VIN; experiment: Induction of apoptosis in human KB-VIN cells assessed as increase in cleaved caspase-8 expression at 0.1 to 0.5 uM measured after 24 hrs by Western blot analysis; format: functional, cell-based; conditions: dose 0.1-0.5 µM; outline: as §1
[11] = tested on: KB-VIN; experiment: Induction of apoptosis in human KB-VIN cells assessed as increase in cleaved caspase-8 expression by Western blot analysis; format: functional, cell-based; outline: as §1
[12] = Antiproliferative activity against human KB7D cells incubated for 48 hrs by SRB assay; format: functional
Outline: (§4)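 KB parental and resistant sublines kept in RPMI 1640 with 5% FBS at 37 °C, 5% CO2. Cells plated, left overnight, then given graded compound concentrations for 48 h. A time-zero plate was fixed with 10% TCA at dosing. Cells were stained with 0.4% SRB in 1% acetic acid, unbound dye washed off, bound dye dissolved in 10 mM Tris base, and absorbance read at 515 nm.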

[13] = tested on: KB7D; experiment: Induction of apoptosis in human KB7D cells assessed as increase in cleaved caspase-3 expression by Western blot analysis; format: functional, cell-based; outline: as §1
[14] = tested on: KB-VIN; experiment: Cell cycle arrest in human KB-VIN cells assessed as increase in accumulation at sub-G1 phase at 0.5 uM measured after 24 hrs by propidium iodide staining based flow cytometry; format: functional; outline: as §2
[15] = biological target: T2, Histone deacetylase 8 (Homo sapiens, UniProt Q9BY41); experiment: Inhibition of human recombinant HDAC8 using RHKAcKAc-AMC as substrate measured after 60 mins by fluorescence assay
T2 sequence (Q9BY41 whole entry): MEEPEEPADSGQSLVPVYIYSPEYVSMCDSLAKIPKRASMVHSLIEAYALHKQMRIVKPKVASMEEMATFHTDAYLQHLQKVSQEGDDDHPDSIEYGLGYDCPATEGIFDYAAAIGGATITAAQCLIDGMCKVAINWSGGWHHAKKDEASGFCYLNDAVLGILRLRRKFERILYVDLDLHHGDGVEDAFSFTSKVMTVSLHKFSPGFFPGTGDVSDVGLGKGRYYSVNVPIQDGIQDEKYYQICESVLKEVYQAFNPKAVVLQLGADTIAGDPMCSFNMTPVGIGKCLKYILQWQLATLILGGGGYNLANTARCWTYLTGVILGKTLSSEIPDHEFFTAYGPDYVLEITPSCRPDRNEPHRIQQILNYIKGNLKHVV

[16] = tested on: KB; experiment: Antiproliferative activity against human KB cells incubated for 48 hrs by SRB assay; format: functional; outline: as §4
[17] = tested on: KB-VIN; experiment: Induction of apoptosis in human KB-VIN cells assessed as increase in activated gammaH2AX expression at 0.1 to 0.5 uM measured after 24 hrs by Western blot analysis; format: functional, cell-based; conditions: dose 0.1-0.5 µM; outline: as §1
[18] = tested on: KB7D; experiment: Induction of apoptosis in human KB7D cells assessed as increase in activated gammaH2AX expression at 0.01 to 0.1 uM measured after 48 hrs by Western blot analysis; format: functional, cell-based; conditions: dose 0.01-0.1 µM; outline: as §1
[19] = tested on: KB-VIN; experiment: Cell cycle arrest in human KB-VIN cells assessed as increase in accumulation at G2/M phase at 0.01 to 0.05 uM measured after 18 to 24 hrs by propidium iodide staining based flow cytometry; format: functional; conditions: dose 0.01-0.05 µM, time 18-24 hrs; outline: as §2
[20] = tested on: KB-VIN; experiment: Induction of apoptosis in human KB-VIN cells assessed as increase in cleaved PARP expression at 0.1 to 0.5 uM measured after 24 hrs by Western blot analysis; format: functional, cell-based; conditions: dose 0.1-0.5 µM; outline: as §1

COc1ccc(S(=O)(=O)Nc2ccccc2NCc2ccc(C(=O)Nc3ccccc3N)cc2)cc1
Activity [1]: Dose-dependent effect
Activity [2]: Active
Activity [3]: Active
Activity [4]: Dose-dependent effect
Activity [5]: Dose-dependent effect
Activity [6]: Active
Activity [7]: Active
Activity [8]: 20.4%
Activity [9]: 13.3%
Activity [10]: Active
Activity [11]: Dose-dependent effect
GI50 [12]: 12 nM
Activity [13]: Dose-dependent effect
Activity [14]: Active
IC50 [15]: > 10000 nM
GI50 [16]: 10 nM
Activity [17]: Active
Activity [18]: Active
Activity [19]: Active
Activity [20]: Active
